What follows are molecules tested against Methionine--tRNA ligase, mitochondrial (Homo sapiens) (UniProt Q96GW9) (assay: inhibitors of human mitochondrial MetRS, late-stage follow-up, selectivity assay for T. brucei MetRS inhibitor project, biochemical, radioactivity, round 1 (AID 743061;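 note: 0% = DMSO with full reaction and 100% = DMSO wells lacking tRNA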)). Details: recombinant human mtMetRS, [3H]Met tRNA charging, at 1 µM, stronger effect = higher value.
Method in brief: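 Material: Recombinant human mitochondrial methionyl-tRNA synthetase (MetRS) | Medium: pH 8.0 buffer, 2.5 mM ATP | Reagent: [3H]Met 240 nM plus bulk E. coli tRNA | Compound: 10 and 1 µM | Schedule: 15 min compound–enzyme preincubation, then 1 h reaction at room temperature | Measured by: Scintillation counts of TCA-precipitated charged tRNA on filters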
`CCC(=O)c1cn(CC(=O)Nc2cccc(C(F)(F)F)c2)c2ccccc12` gave an inhibition of -18.3%. In the case of `CC(=O)c1c[nH]c(C(=O)NCc2cccc(C(F)(F)F)c2)c1`, the inhibition is reported as -7.99%. Work on `Cc1cccc(NC(=O)C2CC(=O)n3c(nc4ccccc43)N2)c1` (stereo not given) yielded an inhibition of 10.7%. `O=C1CC(NCCc2ccccc2)C(=O)N1c1ccc(Br)cc1` (stereo not given) gave an inhibition of -12.9%. Molecule `O=C(Cn1cc(C(=O)COc2ccccc2)c2ccccc21)Nc1cccc(C(F)(F)F)c1` has an inhibition of -22.6%. In the case of `CC(C)(C)[C@@H]1C=C(C(=O)NCc2nc3ccccc3[nH]2)O[C@H](OCc2ccc(CO)cc2)C1`, the inhibition is reported as -10.6%. Molecule `Cc1ccc(NC(=O)CN(C)C(=O)CCSc2ccc(F)cc2)cc1` has an inhibition of -35.7%. `O=C(Cn1cc(C(=O)C(=O)N2CCCC2)c2ccccc21)Nc1ccccc1` showed an inhibition of -7.71%. `CCN(CCc1nc2ccc(C)cc2[nH]1)C(=O)c1ccc2ncccc2c1` showed an inhibition of -5.17%. In the case of `COc1ccc2[nH]c3nc(SCC(=O)Nc4ccc5c(c4)OCO5)nnc3c2c1`, the inhibition is reported as 14.3%. With `COc1ccccc1NC(=O)Cn1cc(C(=O)C(=O)N2CCOCC2)c2ccccc21` the inhibition was -9.04%. `O=C(NCc1nc2ccccc2[nH]1)C1=C[C@H](c2ccc(Br)cc2)C[C@H](OCc2ccc(CO)cc2)O1` gave an inhibition of 0.59%. Work on `Cc1[nH]c2ccc(Br)cc2c(=O)c1CN1CCCCCC1` yielded an inhibition of -31.2%. `CC(CC(=O)Nc1cccc(Br)c1)=NNC(=O)c1ccc(O)cc1O` gave an inhibition of -24.6%. `O=C(Cn1cc(C(=O)c2ccco2)c2ccccc21)Nc1cccc(C(F)(F)F)c1` was tested, and the inhibition was 2.74%. For `O=C(NCc1nc2ccccc2[nH]1)C1=C[C@@H](c2ccc(Br)cc2)C[C@@H](OCc2ccc(CO)cc2)O1`, the inhibition was -11.6%. Work on `CC(=O)N(CCc1ccccc1)C1CC(=O)N(c2ccc(Br)cc2)C1=O` (stereo not given) yielded an inhibition of -17.2%. `CCc1ccc2[nH]c3nc(SCC(=O)NCc4cccc(OC)c4)nnc3c2c1` gave an inhibition of -1.1%. In the case of `O=C(NCc1nc2ccccc2[nH]1)C1=C[C@@H](c2ccccc2)C[C@@H](OCc2ccc(CO)cc2)O1`, the inhibition is reported as -16.8%. With `O=C(CSc1nnc2c(n1)[nH]c1ccc(Br)cc12)NCc1ccccc1` the inhibition was -0.52%. With `Cc1ccc2[nH]c3nc(SCC(=O)Nc4ccc(C(F)(F)F)cc4)nnc3c2c1` the inhibition was -10%. With `CCCCn1c(CCNC(=O)c2ccc(F)cc2)nc2ccccc21` the inhibition was 3.64%. For `CCc1ccc2c(c1)c1nnc(SCC(=O)Nc3ccc4c(c3)OCO4)nc1n2C`, the inhibition was -9.7%. In the case of `COc1ccc(NC(=O)C2CC(=O)n3c(nc4ccccc43)N2)cc1` (stereo not given), the inhibition is reported as -2.67%. For `Brc1cnc2nc(SCc3nc4ccccc4[nH]3)[nH]c2c1`, the inhibition was -21.5%. In the case of `O=C(Cn1cc(C(=O)C(=O)N2CCOCC2)c2ccccc21)NCC1CCCO1` (stereo not given), the inhibition is reported as -9.17%. Molecule `O=C(CC=NOCc1ccc([N+](=O)[O-])cc1)Nc1ccc(Cl)cc1` has an inhibition of -13%. Molecule `CCN(CC)C(=O)C(=O)c1cn(CC(=O)Nc2cccc(OC)c2)c2ccccc12` has an inhibition of 10.6%. Work on `Cn1c(CCNC(=O)c2ccc(Cl)cc2)nc2ccccc21` yielded an inhibition of 11.6%. `CN1CC(=O)N2C(c3cccc([N+](=O)[O-])c3)c3[nH]c4ccccc4c3C[C@H]2C1=O` (stereo not given in full) showed an inhibition of -17.1%. Molecule `O=C(Cn1cnc2ccccc21)Nc1cccc([N+](=O)[O-])c1` has an inhibition of -15.4%. For `O=C(Cn1cc(C(=O)c2ccccc2)c2ccccc21)Nc1cccc(C(F)(F)F)c1`, the inhibition was -2.29%. `O=C(Cn1cc(C(=O)C(=O)N2CCOCC2)c2ccccc21)NCc1ccccc1` showed an inhibition of -5.05%. Work on `CNC(=S)N(CCc1ccccc1)C1CC(=O)N(c2ccc(Br)cc2)C1=O` (stereo not given) yielded an inhibition of 39%. `C[C@H](O)[C@@H]1C(=O)N2CCc3c([nH]c4ccccc34)[C@@H]2C[C@@H]1N(C)Cc1ccc2c(c1)OCO2` showed an inhibition of -17.7%.
